Rows were chosen to be rich in hits. Some 2.6% of all compounds tested hit in one or more screens of this group.
SR-BI HDL uptake: blocks mouse SR-BI lipid uptake from DiI-HDL | ldlA[mSR-BI] CHO cells, DiI-HDL uptake fluorescence, 3 h | hit rate 0.96% among 320,000 | Q61009 | inhibition, % at 12.5 µM;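 active = mean replicate inhibition of at least 70% and a set share of replicates each scoring 70 or more; inconclusive = meets just one of the two criteria; inactive = fails both criteria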
Target sequence (Q61009 whole entry, looked up): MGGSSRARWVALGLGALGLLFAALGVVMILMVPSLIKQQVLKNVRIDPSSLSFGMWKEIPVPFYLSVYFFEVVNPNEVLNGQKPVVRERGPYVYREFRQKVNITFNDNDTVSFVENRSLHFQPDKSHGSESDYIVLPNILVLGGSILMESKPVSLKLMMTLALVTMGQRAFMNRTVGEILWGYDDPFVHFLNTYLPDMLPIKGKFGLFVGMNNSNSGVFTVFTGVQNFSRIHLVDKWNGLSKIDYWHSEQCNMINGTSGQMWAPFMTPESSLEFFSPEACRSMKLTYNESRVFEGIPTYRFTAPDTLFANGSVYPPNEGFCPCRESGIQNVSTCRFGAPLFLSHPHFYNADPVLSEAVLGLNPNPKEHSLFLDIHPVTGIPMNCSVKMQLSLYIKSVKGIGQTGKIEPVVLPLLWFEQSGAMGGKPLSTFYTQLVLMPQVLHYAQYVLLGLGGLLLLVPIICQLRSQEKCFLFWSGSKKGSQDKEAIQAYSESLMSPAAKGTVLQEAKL
SR-BI uptake up: enhances SR-BI lipid uptake from DiI-HDL; CHO ldlA[mSR-BI] cells, DiI-HDL uptake fluorescence, 3 h; 100 = double the neutral-control signal; hit rate 0.096% among 320,000; activation, % at 12.5 µM;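 active = mean replicate activation of at least 60% and every replicate at or above 60%; inconclusive = mean or all-replicate condition met, but not both; inactive = mean below 60% and not all replicates reaching 60%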
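Material – SR-BI-overexpressing, LDLR-lacking CHO cells · Medium – BSA-supplemented, HEPES-buffered Ham's F12, pH 7.4 · Doses – single concentration · Times – compound with DiI-HDL co-incubation, 3 h at 37 °C · Measured by – bottom-read fluorescence, 550/595 nm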
dFosB act: enhances mouse delta FosB homodimer DNA binding; P13346; purified delta FosB, TAMRA-CDK5 oligo fluorescence polarization; percent of positive-control signal above neutral wells; activation, % at 25 µM; hit rate 0.99% among 340,000;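 active = mean activation above about 17%, with every replicate also reaching it, limit read from the data, passing the limit was not always enough; inconclusive = only one of the two conditions met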
XiGFP reactiv: activators of X-chromosome reactivation in mouse fibroblasts | XiGFP mouse fibroblasts, % GFP-positive cells imaging, 3 d; cells co-treated with 5-aza-dC sensitizer; scaled so ellipticine positive control = 100% | activation, % at 7.58 µM | hit rate 0.055% among 360,000;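 active = mean normalized replicate activation at least 10% and every replicate at or above 10%; inconclusive = only one of the two criteria met; inactive = mean below 10% and not all replicates reach 10%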
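assay system = SV40-immortalized XiGFP fibroblast cells, line 68-5-11 | buffer or medium = DMEM plus 5-aza-dC sensitizer | doses = single-point pinned compound dosing | times = 3-day compound exposure, then 15 min fixation at room temperature | benchmarks = positive control ellipticine, 6 µM final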
Ecoli rRNA inh: selective bacterial rRNA inhibition in E. coli; E. coli WT GFP vs humanized-ribosome RFP mutants, fluorescence, 24 h; hits give low values; DMSO median 0, no signal -100; GFP signal change (wild-type ribosome), % (test concentration not listed); hit rate 1.6% among 350,000; AID 720706;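 active = significant combined selectivity score with lowered wild-type GFP, culture density cut under 30%, mutant RFP and density less affected; inactive = any of these conditions unmet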
PvdQ acylase: blocks Pseudomonas aeruginosa PvdQ acylase activity. purified PvdQ acylase, fluorescence plate reader. inhibition, % at 10 µM. hit rate 0.063% among 340,000. AID 488965; in the data active = inhibition above about 30%, passing the limit was not always enough; inconclusive = no clear call, values can overlap the other calls
Hits are given with their value; 0 = inactive; ? = inconclusive; - = no result given.

SMILES | SR-BI HDL uptake | SR-BI uptake up | dFosB act | XiGFP reactiv | Ecoli rRNA inh | PvdQ acylase
Cc1ccc(/C=N/NC(=O)c2nnn(-c3nonc3N)c2-c2ccccc2)o1 | 0 | 0 | 0 | 0 | 0 | 0
COc1ccc(CNC(=O)C(=O)c2cn(CC(=O)N3CCCC3)c3ccccc23)cc1 | 0 | 0 | 0 | 0 | 0 | 0
COc1ccc(C2c3ccc4ccccc4c3Oc3ncn(CCCO)c(=N)c32)cc1OC (configuration not stated) | 0 | 0 | 0 | 0 | -20 | 0
Cc1cccn2c(=O)c(/C=C(\C#N)C(=O)NCc3ccco3)c(N3CCCCCC3)nc12 | - | - | - | 0 | -30 | -
CCOc1ccc(CCNC(=O)CCc2nc3ccccc3[nH]2)cc1OCC | - | - | 0 | 0 | -19.8 | 0
O=S(=O)(c1ccccc1)N1C[C@H]2[C@@H](c3ccccc31)[C@@H](CO)N2Cc1ccccc1 | - | - | - | 0 | -49 | -
CN1C(=O)c2cc(NC(=O)c3cccc(F)c3)ccc2OC[C@H]2O[C@@H](CC(=O)N3CCc4ccccc4C3)CC[C@@H]21 | - | - | - | 0 | -26 | -
C[C@@H]1CN([C@H](C)CO)C(=O)c2cc(NC(=O)C3CC3)ccc2O[C@H]1CN(C)C | - | - | - | 0 | 0 | -
COc1ccccc1C(=O)Nc1ccc2ccccc2c1 | 0 | 0 | 0 | 0 | -32.7 | 0
O=C(NN=C1CCCC1)c1ccc(Cl)cc1 | 0 | 0 | 0 | 0 | 0 | 0
O=C(CCN1C(=O)/C(=C/c2ccc(F)cc2)SC1=S)NC1C=CS(=O)(=O)C1 (configuration not stated) | 0 | 0 | 0 | 0 | 0 | 0
O=C(NCC1CC1)c1ccc2sc([C@H]3C[C@H](O)[C@@H](CO)O3)nc2c1 | - | - | - | 0 | 0 | -
O=C(Nc1ccc(OC(F)(F)F)cc1)Oc1ccccc1N1CCCCC1 | - | - | - | 0 | -49.5 | -
Cc1n[nH]c(C)c1S(=O)(=O)N1CCc2ccccc21 | 0 | 0 | 0 | - | - | 0
COc1ccc(NC(=O)Nc2ccc3c(c2)CC(=O)N([C@H](C)CO)C[C@@H](C)[C@H](CN(C)Cc2ccc(Oc4ccccc4)cc2)O3)cc1 | - | - | - | 0 | 0 | -
O=C(/C=C/c1ccccc1)Nc1sc2c(c1C(=O)O)CCC2 | - | - | 0 | - | 0 | 0
Nc1nc(N2C(=O)C3CC=CCC3C2=O)nn1-c1ccccc1 (configuration not stated) | 0 | 0 | 0 | - | - | 0
COc1ccc(CC(=O)Nc2ccc(N3CCN(c4ccc(OC)cc4)CC3)c(C#N)c2)cc1 | 78 | 0 | 0 | - | - | 0
O=C(N/N=C/c1cn(-c2ccccc2)nc1-c1cccnc1)c1ccc(F)cc1 | 0 | 0 | 0 | 0 | -25 | 0
CC1CCc2c(sc(NC(=O)c3cccn3C)c2C(N)=O)C1 (configuration not stated) | 81 | 0 | 0 | 0 | - | 0
O=C(Nc1ccccc1Br)C1CCN(S(=O)(=O)c2cccs2)CC1 | 0 | 0 | 0 | 0 | -16 | 0
Cc1ccc(NC(=S)N2C3CCCC2CC(NC(=O)C2CC2)C3)cc1C (configuration not stated) | 0 | 0 | 0 | 0 | 0 | 0
COc1cc([C@H]2c3[nH]c4ccccc4c3C[C@H]3C(=O)N4[C@@H](c5cc(OC)c(OC)c(OC)c5)c5[nH]c6ccccc6c5C[C@H]4C(=O)N23)cc(OC)c1OC | 0 | 0 | 0 | - | - | 0
COc1ccc(CNC(=O)c2cccc3c(-c4cccnc4)coc23)cc1OC | - | - | - | 0 | 0 | -
O=C(CSc1nnc(Cn2nnc(-c3ccccc3)n2)n1-c1ccccc1)Nc1ccccc1 | 0 | 0 | 0 | - | - | 0
SMILES | SR-BI HDL uptake | SR-BI uptake up | dFosB act | XiGFP reactiv | Ecoli rRNA inh | PvdQ acylase
Cc1ccnc(Nc2nc(-c3ccc(O)cc3)cs2)c1 | 0 | 0 | 0 | 0 | 0 | 0
COc1ccc(N2CCN(C(=O)Nc3ccccc3Cl)CC2)cc1 | 0 | 0 | 0 | 0 | -22.9 | 0
O=C(Nc1cccnc1)c1cc2c(s1)-c1ccccc1OC2 | 0 | 0 | 0 | 0 | 0 | 0
CN(Cc1ccccc1F)c1ccc(S(=O)(=O)N2CCCC2)cn1 | 0 | 0 | 0 | 0 | 0 | 0
Cc1cc(Cl)ccc1NC(=S)N1CCN(C(=O)c2ccco2)CC1 | 0 | 0 | 0 | 0 | -37 | 0
COc1cccc(CNc2ccc([N+](=O)[O-])cc2Cl)c1O | 0 | 0 | 0 | 0 | -50 | 0
COc1cc(OC)c(C2=NOC(C(=O)N3CCCc4ccccc43)C2)cc1Cl (configuration not stated) | 81 | 0 | 0 | - | - | 0
CCOC(=O)C1CCCN(C(=O)C(C)(C)Oc2ccc(Cl)cc2)C1 (configuration not stated) | 0 | 0 | 0 | 0 | -30 | 0
C=CCn1c(COc2ccccc2)nc2ccccc21 | 0 | 0 | 0 | 0 | -27.4 | 0
COc1ccc(Cl)cc1NC(=O)c1cc(-c2ccccc2O)n[nH]1 | 90.4 | 0 | 0 | - | - | 0
O=C1OC[C@H]2CCCN2C(=O)[C@@H](CC(=O)N(CCO)Cc2ccccc2)C/C=C\C[C@H]1Cc1ccc(F)cc1 | 0 | 0 | 0 | 0 | 0 | 0
CC(=O)N1CCN(c2ccc(NC(=O)c3cc4ccccc4o3)cc2)CC1 | 0 | 0 | 0 | 0 | 0 | 0
N=c1n(CC(=O)c2ccc(Br)s2)c2ccccc2n1Cc1ccccc1 | 0 | 0 | 25.4 | 0 | 0 | 0
CC1=Nc2ccccc2N=C(NC(=O)CSC(=S)N2CCCCC2)C1c1ccccc1 (configuration not stated) | 0 | 0 | 0 | 0 | -21.1 | 0
COc1ccc(C2CC2C(=O)c2ccccn2)cc1 (configuration not stated) | 0 | 0 | 0 | 0 | 0 | 0
COc1ccc(/C=C/C(=O)OCC(=O)NC(C)CCc2ccccc2)cc1 (configuration not stated) | 0 | 0 | 0 | 0 | 0 | 0
Cc1ccc(-c2nnc(COC(=O)c3ccco3)o2)cc1 | 0 | 0 | 0 | 0 | 0 | 0
COC(=O)c1cc(C(=O)c2c(C)cc3ccccn23)cc([N+](=O)[O-])c1 | - | - | 0 | 0 | -22 | 0
COc1ccc(Cc2nnc(NC(=O)c3ccc(F)cc3)s2)cc1OC | 0 | 0 | 0 | 0 | 0 | 0
CCOC(=O)C1CCCN(C(=O)c2ccc3nc(-c4cccc(OC)c4)oc3c2)C1 (configuration not stated) | 0 | 0 | 0 | 0 | -35 | 0
COCCSc1ccccc1C(=O)Nc1ccc([N+](=O)[O-])cc1OC | 81 | 0 | 0 | 0 | 0 | 0
CC(C)C[C@@]12C(=O)N(c3cccc(Br)c3)C(=O)N1[C@H](c1ccc(Cl)cc1)[C@@H]1C(=O)N(C3CCCCC3)C(=O)[C@@H]12 | 0 | 0 | 0 | 0 | 0 | 0
CCOc1ccc(CCNC(=O)CN2CCN(Cc3ccccc3C)C2=O)cc1OCC | 79.2 | 0 | 0 | - | - | 0
COc1ccc(CN2[C@@H](CC(=O)O)c3cc(C(F)(F)F)ccc3S2(=O)=O)cc1 | 0 | 0 | 0 | 0 | 0 | 0
O=C(Nc1ccc(OC(F)F)cc1)c1ncc(Cl)c(Cl)c1Cl | 0 | 0 | 0 | 0 | 0 | 0
COc1ccc(CCNC(=O)c2ccc(NC(=O)CC3SC(N4CCCC4)=NC3=O)cc2)cc1OC (configuration not stated) | 0 | 0 | 0 | 0 | 0 | 0
COc1ccc(C(CCNCc2ccc(OC(C)C)cc2)C(C)C)cc1 (configuration not stated) | - | - | - | 0 | -48 | -
